How the values were obtained:
[1] = Drug uptake in Danish Landrace pig thalamus at 468+/-31 MBq, iv up to 20 mins by PET scanning; assay type: ADME, organism-based, Sus scrofa; settings: in vivo
Outline: (§1)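 Images were co-registered to an MRI atlas of the pig brain. Striatum was the mean of caudate and putamen, thalamus the mean of lateral and medial thalamus, and each region left/right averaged. Uptake is expressed as SUV (kBq/mL normalized to injected dose per kg). For the blocking condition, SB-269970 was infused at 0.5–1.0 mg/kg/h from 30 min before the second scan.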

[2] = Drug uptake in Danish Landrace pig striatum at 468+/-31 MBq, iv up to 20 mins by PET scanning; assay type: ADME, organism-based, Sus scrofa; settings: in vivo; outline: as §1
[3] = Drug uptake in Danish Landrace pig cerebellum at 468+/-31 MBq, iv up to 20 mins by PET scanning; assay type: ADME, organism-based, Sus scrofa; settings: in vivo; outline: as §1
[4] = Drug uptake in Danish Landrace pig thalamus at 468+/-31 MBq, iv after 20 mins by PET scanning; assay type: ADME, organism-based, Sus scrofa; settings: in vivo; outline: as §1
[5] = Drug uptake in Danish Landrace pig striatum at 468+/-31 MBq, iv after 20 mins by PET scanning; assay type: ADME, organism-based, Sus scrofa; settings: in vivo; outline: as §1
[6] = Drug uptake in Danish Landrace pig cerebellum at 468+/-31 MBq, iv after 20 mins by PET scanning; assay type: ADME, organism-based, Sus scrofa; settings: in vivo; outline: as §1
[7] = Drug uptake in Danish Landrace pig thalamus pre-treated with SB269970 at 468+/-31 MBq, iv administered 30 mins post SB269970-treatment measured up to 20 mins by PET scanning; assay type: ADME, organism-based, Sus scrofa; settings: in vivo; outline: as §1
[8] = Drug uptake in Danish Landrace pig striatum pre-treated with SB269970 at 468+/-31 MBq, iv administered 30 mins post SB269970-treatment measured up to 20 mins by PET scanning; assay type: ADME, organism-based, Sus scrofa; settings: in vivo; outline: as §1
[9] = Drug uptake in Danish Landrace pig cerebellum pre-treated with SB269970 at 468+/-31 MBq, iv administered 30 mins post SB269970-treatment measured up to 20 mins by PET scanning; assay type: ADME, organism-based, Sus scrofa; settings: in vivo; outline: as §1
[10] = test system: Plasma; assay: Drug metabolism in Danish Landrace pig plasma at 468+/-31 MBq, iv; assay type: ADME, Sus scrofa
Outline: (§2)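 Blood was drawn at 2.5–90 min and centrifuged; plasma was filtered 0.45 µm and analysed for parent and radiometabolites by column-switching HPLC with online radioactivity detection. For the blocking condition, SB-269970 was infused at 0.5–1.0 mg/kg/h from 30 min before the second scan and continued throughout it.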

[11] = test system: Plasma; assay: Drug metabolism in Danish Landrace pig plasma pre-treated with SB269970 at 468+/-31 MBq, iv administered 30 mins post SB269970-treatment measured upto 90 mins; assay type: ADME, organism-based, Sus scrofa; settings: in vivo; outline: as §2
[12] = Free fraction in Danish Landrace pig plasma at 5 MBq after 3 hrs by equilibrium dialysis; assay type: ADME, cell-free, Sus scrofa
[13] = Lipophilicity, log D of the compound at pH 7.4 by HPLC analysis; assay type: physicochemical; settings: buffer
Outline: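 Measured by RP-HPLC on a C8 column at 37 °C with 50:50 25 mM sodium phosphate pH 7.4/MeOH at 2 mL/min and UV detection at 254 nm. LogD was derived from log retention factor via a calibration line of reference compounds with known logD.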

[14] = Displacement of [3H]SB269970 from 5HT7R in Danish Landrace pig brain section after 2 hrs by autoradiography; set-up: species or system Sus scrofa
Outline: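 Pig brain sections incubated 2 h with [3H]SB-269970 plus varying competitor in 50 mM Tris–HCl pH 7.4. Washes were 3 × 5 min in ice-cold buffer, then a dip in ice-cold water. Sections were dried and exposed to tritium-sensitive plates for 14 days. Specific binding (total minus non-specific) was plotted against competitor concentration.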

COc1cccc(OC)c1-c1cccc(CCN(C)[11CH3])c1
Drug uptake [1]: Active
Drug uptake [2]: Active
Drug uptake [3]: Active
Drug uptake [4]: Not Active
Drug uptake [5]: Not Active
Drug uptake [6]: Not Active
Drug uptake [7]: Not Active
Drug uptake [8]: Not Active
Drug uptake [9]: Not Active
Drug metabolism [10]: Active
Drug metabolism [11]: Active
fraction unbound at 3 h, 5 MBq [12]: 0.235

COc1cccc(OC)c1-c1cccc(CCN(C)C)c1
logD [13]: 4.4
Ki [14]: 8.82 nM
